# From PubChem
# TDP2 inh: TDP2 (human) inhibition, absorbance primary screen; recombinant TDP2, T5PNP hydrolysis, p-nitrophenol absorbance 415 nm; O95551; AID 720702; inhibition, % at 12.8 µM; hit rate 0.34% among 370,000;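 active means inhibition above the mean of all tested compounds plus 3 SD, set per campaign, cut at about 25% in these data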;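 further: 0% = DMSO with enzyme and 100% = buffer with substrate but no TDP2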
#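 Assay system: recombinant human TDP2 / Reagent: T5PNP substrate at 5 mM, a TopII-DNA adduct mimic / Measured by: epi absorbance from released p-nitrophenol / Evaluation: % inhibition relative to enzyme-containing and enzyme-free wells / Control set: enzyme-free and DMSO wells / Replicates: each compound tested once, singlicate / Schedule: enzyme reaction with compound for 2 h at 37 °C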
# UHRF1 binding: blocks human UHRF1 binding to methylated DNA. UHRF1 binding to methylated oligo, TR-FRET. inhibition, % at 4.4 µM. hit rate 0.75% among 370,000. AID 687016; in the data active means inhibition above about 21%;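 further: UHRF1 SRA domain binding a hemimethylated CpG hairpin DNA probe; 0% = median of test compound wells and 100% = reference inhibitor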
# Target sequence (Q96T88 whole entry, looked up, the tested form may be a part): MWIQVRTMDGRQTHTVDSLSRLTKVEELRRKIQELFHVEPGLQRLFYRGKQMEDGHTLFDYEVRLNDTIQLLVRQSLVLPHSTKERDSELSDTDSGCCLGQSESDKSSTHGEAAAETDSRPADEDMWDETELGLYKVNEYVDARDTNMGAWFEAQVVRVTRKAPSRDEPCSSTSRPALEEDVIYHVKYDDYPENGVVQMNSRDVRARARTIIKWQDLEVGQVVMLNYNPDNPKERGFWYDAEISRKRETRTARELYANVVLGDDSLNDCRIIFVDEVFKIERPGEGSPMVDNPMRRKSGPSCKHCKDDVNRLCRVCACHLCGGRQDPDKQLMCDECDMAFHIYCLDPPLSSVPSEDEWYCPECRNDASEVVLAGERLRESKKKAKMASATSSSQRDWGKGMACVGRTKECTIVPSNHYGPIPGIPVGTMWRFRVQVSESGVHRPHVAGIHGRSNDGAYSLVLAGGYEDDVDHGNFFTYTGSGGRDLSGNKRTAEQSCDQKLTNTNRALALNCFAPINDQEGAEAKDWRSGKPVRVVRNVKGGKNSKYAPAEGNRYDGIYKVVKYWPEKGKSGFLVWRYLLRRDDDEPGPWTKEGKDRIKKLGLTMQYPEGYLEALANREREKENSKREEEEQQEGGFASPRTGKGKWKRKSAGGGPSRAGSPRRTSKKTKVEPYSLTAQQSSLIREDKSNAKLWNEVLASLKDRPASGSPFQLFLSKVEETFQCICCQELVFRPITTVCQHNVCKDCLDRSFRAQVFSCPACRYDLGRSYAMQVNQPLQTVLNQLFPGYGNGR
# MBD2 inh: blocks human MBD2 binding to methylated DNA; Q9UBB5; inhibition, % at 4.4 µM; AID 686964; TR-FRET, MBD2 binding to methylated oligonucleotide; hit rate 0.31% among 370,000; in the data active means inhibition above about 13%
# LEDGF integ inh: blocks HIV-1 LEDGF/p75-dependent DNA integration | TR-FRET IN-LEDGF/p75 DNA integration, Eu/Cy5 | inhibition, % at 3.7 µM | hit rate 0.64% among 370,000;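 active means inhibition above the screen-wide mean plus 3 SD, cut at about 13% in these data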;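 further: signal is the Cy5 over europium emission ratio at 671 and 618 nm; 0% = plate median of compound wells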
# Active calls of the source: *. This is a sample that favours compounds with a hit; in the whole collection about 1.6% have one here.
SMILES,TDP2 inh,UHRF1 binding,MBD2 inh,LEDGF integ inh
O=C(c1coc2ccc(O)cc12)C1CC1,6,21*,-10,-5
COC(=O)[C@]12C[C@H](CC(=O)NCc3cccs3)C(=O)N(Cc3ccc4c(c3)OCO4)C1=C[C@H](C(C)C)O[C@@H]2C1CC1,-4,-2,-1,4
NC(=O)c1c(N)[nH]c(C(=O)c2ccccc2)c1-c1ccc(Br)cc1,3,-1,2,-6
CN1CCCN(S(=O)(=O)c2ccc3c(c2)CCC(=O)N3)CC1,0,4,7,-2
Cc1ccc(NC(=O)/C(=C/c2ccncc2)NC(=O)c2ccccc2)cc1,8,-2,1,1
CCCCc1cn([C@@H](CCCCN)C(=O)N2CCNCC2)nn1,2,24*,6,2
CCCOc1cccc(C(=O)NCCCNC(=O)c2ccccn2)c1,6,48*,0,1
COc1nc(-c2cccs2)cc(-c2ccc(C)cc2)c1C#N,2,22*,13,1
CCCCNS(=O)(=O)/C=C/c1cc(C)ccc1CNC(=O)OC(C)(C)C,-2,-3,5,2
CCCC#Cc1ccc2c(c1)O[C@H](CN(C)C(=O)CC1CC1)[C@H](C)CN([C@@H](C)CO)S2(=O)=O,4,24*,11,-4
CCCOc1ccc(/C=N/Nc2ccccn2)cc1OC,-1,2,1,-3
COc1cccc(C(=O)N2CCC[C@@H]2C(=O)N2CCC[C@H]2C(=O)NCc2ccccc2)c1,2,2,0,4
CCCCc1c(-c2ccccc2OC)ncn1Cc1cccc(OC)c1,-1,-2,3,-2
Cc1nc(SCc2ccc(F)cc2)n[nH]1,-10,1,3,-5
COCc1cc(N2CCN(C(=O)OC(C)(C)C)C[C@H]2C)ccc1N1CCS(=O)(=O)CC1,-2,-1,-1,0
CC1CCN(C(=O)c2ccc(S(=O)(=O)N3CCCC3)cc2)CC1,0,41*,2,-4
CC(C)Oc1ccc(CCC(=O)N/N=C/c2ccc3c(c2)OCO3)cc1,-12,-1,2,-3
O=C(c1ccccc1)N1CCCc2ccccc21,10,21*,9,1
COCc1cc(=O)n2[nH]c(-c3ccco3)cc2n1,6,-2,4,-3
COc1ccccc1-n1c(SCC(=O)NC(C)(C)C)nc(O)c(Cc2ccccc2)c1=O,-9,22*,6,0
COc1cc2c(cc1OC)C(c1ccccc1)NC(C)(C)C2 (configuration not stated),10,46*,-1,-5
CCNC(=O)N1CCN(c2ccc(N3CCN(C(=O)NCC)[C@H](C)C3)c(C)c2)[C@@H](C)C1,8,0,-5,1
CCCc1cc(CN2CCOCC2)c(O)c(CN2CCOCC2)c1O,1,-5,-5,-6
Cc1nn(Cc2nnc(SCC(=O)Nc3cccc(C(F)(F)F)c3)n2C)c(C)c1[N+](=O)[O-],5,41*,0,0
CC1=CC(c2ccccc2)n2nc(N3C(=O)c4ccccc4C3=O)nc2N1 (configuration not stated),9,-3,-5,-2
SMILES,TDP2 inh,UHRF1 binding,MBD2 inh,LEDGF integ inh
CC1CCCC(C)N1C(=O)c1cc2ncc(CCCl)cn2n1 (configuration not stated),7,51*,-3,-4
CC(C)C[C@@H](CNCC(=O)[C@H](Cc1ccccc1)NC(=O)c1[nH]cnc1C(=O)N[C@@H](C)CN)NC(=O)c1nc[nH]c1C(=O)N[C@@H](C)C(=O)O,2,23*,9,-3
O=c1oc2ccccc2c(Nc2cccc(O)c2)c1[N+](=O)[O-],8,-3,-10,5
CC(C)(C)OC(=O)NC(Cc1ccccc1)C(=O)NCCCC(=O)O (configuration not stated),12,-3,0,-3
CN(C)c1oc(-c2ccc(Cl)cc2)nc1S(=O)(=O)c1ccccc1,5,25*,10,1
C/C=C(\C)C(=O)OC1CC(C)(C)C[C@H]2C3=CC[C@@H]4[C@@]5(C)CCC(O[C@@H]6O[C@@H](C(=O)O)[C@@H](O)C(O[C@@H]7OC[C@H](O)[C@@H](O)[C@@H]7O[C@@H]7OC(CO)C(O)[C@@H](O)[C@@H]7O)C6O[C@@H]6OC(CO)C(O)C(O)C6O)[C@@](C)(CO)[C@@H]5CC[C@]4(C)[C@]3(C)CC(O)[C@@]12CO (some centres not stated),2,5,-1,26*
COc1ccc(N2CCN(CCCNC(=O)CCc3cccc(F)c3)CC2)cc1,3,3,1,-4
CC(C)CNc1cccc2c1S(=O)(=O)N(Cc1cn(Cc3cccc(C(F)(F)F)c3)nn1)Cc1ccccc1O2,-8,11,5,1
Cn1cc(CC(=O)Nc2ccc(Nc3cccnc3)cc2)c2ccccc21,0,2,-2,-5
